Experiment [1] addresses RAC-beta serine/threonine-protein kinase (Homo sapiens) (UniProt P31751). The experiment in a line: Inhibition of wild-type human partial length AKT2 expressed in Escherichia coli BL21 assessed as residual activity at 1000 nM after 30 mins by Kinomescan method relative to control.
Experiment [2] concerns ALK tyrosine kinase receptor (Homo sapiens), Q9UM73 [C1156Y]. The experiment in a line: Inhibition of wild-type human partial length ALK C1156Y mutant (I1088 to E1409 residues) expressed in HEK293 cells assessed as residual activity at 1000 nM after 30 mins by Kinomescan method relative to control. In kind it is cell-based.
Experiment [3] relates to ALK tyrosine kinase receptor (Homo sapiens), Q9UM73 [L1196M]. The experiment in a line: Inhibition of wild-type human partial length ALK L1196M mutant (I1088 to E1409 residues) expressed in HEK293 cells assessed as residual activity at 1000 nM after 30 mins by Kinomescan method relative to control. In kind it is cell-based.
Experiment [4] has as its target Casein kinase I isoform alpha (Homo sapiens) (UniProt P48729). The experiment in a line: Inhibition of wild-type human partial length CSNK1A1 (M1 to L450 residues) expressed in HEK293 cells assessed as residual activity at 1000 nM after 30 mins by Kinomescan method relative to control. Format: cell-based.
Experiment [5] deals with Casein kinase I isoform gamma-1 (Homo sapiens) (UniProt Q9HCP0). Put plainly: Inhibition of wild-type human partial length CSNK1G1 (T15 to S353 residues) expressed in Escherichia coli BL21 assessed as residual activity at 1000 nM after 30 mins by Kinomescan method relative to control.
Experiment [6] deals with Casein kinase I isoform gamma-3 (Homo sapiens) (UniProt Q9Y6M4). Put plainly: Inhibition of wild-type human full length CSNK1G3 (M1 to K447 residues) expressed in Escherichia coli BL21 assessed as residual activity at 1000 nM after 30 mins by Kinomescan method relative to control. The method, boiled down:
(§1)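 Single-point screen at a fixed 1 µM, run within a 456-kinase DiscoveRx KINOMEscan panel. Each kinase's read-out is Percent Control, i.e. signal relative to a control without compound. Hits were scored by a Percent Control < 35 cut-off, and an S(35) selectivity score was calculated across the non-mutant kinases.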

Experiment [7] deals with Epithelial discoidin domain-containing receptor 1 (Homo sapiens) (UniProt Q08345). The experiment in a line: Inhibition of wild-type human partial length DDR1 (R565 to V876 residues) expressed in Escherichia coli BL21 assessed as residual activity at 1000 nM after 30 mins by Kinomescan method relative to control.
Experiment [8] concerns the target Discoidin domain-containing receptor 2 (Homo sapiens) (UniProt Q16832). Put plainly: Inhibition of wild-type human partial length DDR2 (V555 to E855 residues) expressed in HEK293 cells assessed as residual activity at 1000 nM after 30 mins by Kinomescan method relative to control. Format: cell-based.
Experiment [9] deals with Epidermal growth factor receptor (Homo sapiens) (UniProt P00533). The experiment in a line: Inhibition of wild-type human partial length EGFR (R669 to V1011 residues) expressed in Escherichia coli BL21 assessed as residual activity at 1000 nM after 30 mins by Kinomescan method relative to control.
For experiment [10], the target named is Mitogen-activated protein kinase 7 (Homo sapiens) (UniProt Q13164). The experiment in a line: Inhibition of wild-type human partial length ERK5 (M1 to A409 residues) expressed in Escherichia coli BL21 assessed as residual activity at 1000 nM after 30 mins by Kinomescan method relative to control.
The target of experiment [11] is Mast/stem cell growth factor receptor Kit (Homo sapiens) (UniProt P10721). The experiment in a line: Inhibition of wild-type human partial length KIT (I571 to D952 residues) expressed in Escherichia coli BL21 assessed as residual activity at 1000 nM after 30 mins by Kinomescan method relative to control.
Chain of Mast/stem cell growth factor receptor Kit (Homo sapiens) (P10721 whole entry, the tested form may be a part): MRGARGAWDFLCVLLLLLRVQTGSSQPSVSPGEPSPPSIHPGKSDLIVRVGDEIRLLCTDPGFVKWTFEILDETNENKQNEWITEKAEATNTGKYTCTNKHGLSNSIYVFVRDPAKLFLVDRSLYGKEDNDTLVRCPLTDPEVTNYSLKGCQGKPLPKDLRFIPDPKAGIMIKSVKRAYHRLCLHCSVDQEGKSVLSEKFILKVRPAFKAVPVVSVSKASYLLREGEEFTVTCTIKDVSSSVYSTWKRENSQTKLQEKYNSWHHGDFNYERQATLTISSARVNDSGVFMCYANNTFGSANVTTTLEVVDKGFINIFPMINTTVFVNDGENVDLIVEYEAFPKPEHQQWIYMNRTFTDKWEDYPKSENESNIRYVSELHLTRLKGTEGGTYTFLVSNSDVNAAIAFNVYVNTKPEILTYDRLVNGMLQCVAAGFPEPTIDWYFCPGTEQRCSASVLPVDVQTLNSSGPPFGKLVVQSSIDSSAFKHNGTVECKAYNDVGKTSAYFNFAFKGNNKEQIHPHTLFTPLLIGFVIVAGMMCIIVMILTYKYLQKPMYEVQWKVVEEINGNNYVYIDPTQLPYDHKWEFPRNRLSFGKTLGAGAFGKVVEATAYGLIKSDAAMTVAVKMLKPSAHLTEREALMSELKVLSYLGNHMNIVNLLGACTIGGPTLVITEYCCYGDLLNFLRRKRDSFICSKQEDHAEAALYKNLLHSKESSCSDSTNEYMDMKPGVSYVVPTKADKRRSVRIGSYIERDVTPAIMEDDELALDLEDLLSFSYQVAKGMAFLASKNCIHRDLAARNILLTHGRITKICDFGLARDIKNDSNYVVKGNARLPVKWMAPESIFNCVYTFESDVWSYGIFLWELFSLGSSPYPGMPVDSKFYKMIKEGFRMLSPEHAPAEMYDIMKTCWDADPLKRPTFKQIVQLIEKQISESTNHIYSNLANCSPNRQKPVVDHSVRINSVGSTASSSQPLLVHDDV
Experiment [12] has as its target LIM domain kinase 1 (Homo sapiens) (UniProt P53667). The experiment in a line: Inhibition of wild-type human full length LIMK1 (M1 to D647 residues) expressed in Escherichia coli BL21 assessed as residual activity at 1000 nM after 30 mins by Kinomescan method relative to control. The method, boiled down: (§2)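 Single-concentration screen at 1 µM across a 456-kinase KINOMEscan panel. The read-out is Percent Control for each kinase.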

In experiment [13] the target is Mitogen-activated protein kinase kinase kinase 4 (Homo sapiens) (UniProt Q9Y6R4). Put plainly: Inhibition of wild-type human partial length MAP3K4 (G1319 to E1608 residues) expressed in Escherichia coli BL21 assessed as residual activity at 1000 nM after 30 mins by Kinomescan method relative to control.
Chain of Mitogen-activated protein kinase kinase kinase 4 (Homo sapiens) (Q9Y6R4 whole entry, the tested form may be a part): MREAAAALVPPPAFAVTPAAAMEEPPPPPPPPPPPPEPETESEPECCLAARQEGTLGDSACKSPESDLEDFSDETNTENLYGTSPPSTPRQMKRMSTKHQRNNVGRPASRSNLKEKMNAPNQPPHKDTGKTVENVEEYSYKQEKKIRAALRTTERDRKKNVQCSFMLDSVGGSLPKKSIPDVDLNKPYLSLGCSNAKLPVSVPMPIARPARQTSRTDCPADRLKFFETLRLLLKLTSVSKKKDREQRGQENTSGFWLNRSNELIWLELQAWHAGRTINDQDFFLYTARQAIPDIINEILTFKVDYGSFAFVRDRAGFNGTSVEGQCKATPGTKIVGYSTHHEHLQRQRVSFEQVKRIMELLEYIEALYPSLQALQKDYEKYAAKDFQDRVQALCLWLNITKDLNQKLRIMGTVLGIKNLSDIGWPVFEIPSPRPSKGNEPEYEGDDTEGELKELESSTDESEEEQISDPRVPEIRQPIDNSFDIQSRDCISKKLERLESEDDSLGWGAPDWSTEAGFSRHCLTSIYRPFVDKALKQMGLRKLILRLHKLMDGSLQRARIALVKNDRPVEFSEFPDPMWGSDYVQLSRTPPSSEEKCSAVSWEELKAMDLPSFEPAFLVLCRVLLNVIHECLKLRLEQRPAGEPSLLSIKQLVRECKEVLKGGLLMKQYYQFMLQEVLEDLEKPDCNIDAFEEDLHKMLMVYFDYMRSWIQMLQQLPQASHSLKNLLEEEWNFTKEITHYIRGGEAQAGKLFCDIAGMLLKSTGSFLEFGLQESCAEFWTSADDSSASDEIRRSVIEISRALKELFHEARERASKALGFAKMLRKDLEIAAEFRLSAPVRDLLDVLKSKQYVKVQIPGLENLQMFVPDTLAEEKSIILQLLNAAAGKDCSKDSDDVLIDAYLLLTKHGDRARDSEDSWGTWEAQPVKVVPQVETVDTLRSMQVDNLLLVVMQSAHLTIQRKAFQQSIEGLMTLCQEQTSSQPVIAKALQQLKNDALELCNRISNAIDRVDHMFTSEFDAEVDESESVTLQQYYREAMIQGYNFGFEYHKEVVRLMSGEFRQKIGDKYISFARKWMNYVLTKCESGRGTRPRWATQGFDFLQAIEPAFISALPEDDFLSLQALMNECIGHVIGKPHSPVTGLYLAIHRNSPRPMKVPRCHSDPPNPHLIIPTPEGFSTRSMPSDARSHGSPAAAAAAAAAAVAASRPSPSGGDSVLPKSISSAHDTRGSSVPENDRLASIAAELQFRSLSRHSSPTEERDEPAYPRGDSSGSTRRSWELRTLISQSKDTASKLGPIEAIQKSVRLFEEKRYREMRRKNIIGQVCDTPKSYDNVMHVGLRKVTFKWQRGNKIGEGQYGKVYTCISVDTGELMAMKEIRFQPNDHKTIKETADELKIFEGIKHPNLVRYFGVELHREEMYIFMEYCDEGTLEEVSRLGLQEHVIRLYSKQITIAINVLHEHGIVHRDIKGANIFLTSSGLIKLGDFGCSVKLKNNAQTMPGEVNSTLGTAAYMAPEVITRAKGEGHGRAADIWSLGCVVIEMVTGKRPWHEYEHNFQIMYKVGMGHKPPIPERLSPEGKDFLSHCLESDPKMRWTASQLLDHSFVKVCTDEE
In experiment [14] the target is Serine/threonine-protein kinase Nek7 (Homo sapiens) (UniProt Q8TDX7). The experiment in a line: Inhibition of wild-type human full length NEK7 (M1 to S302 residues) expressed in Escherichia coli BL21 assessed as residual activity at 1000 nM after 30 mins by Kinomescan method relative to control. The method, boiled down: as §2
Chain of Serine/threonine-protein kinase Nek7 (Homo sapiens) (Q8TDX7 whole entry, looked up, the tested form may be a part): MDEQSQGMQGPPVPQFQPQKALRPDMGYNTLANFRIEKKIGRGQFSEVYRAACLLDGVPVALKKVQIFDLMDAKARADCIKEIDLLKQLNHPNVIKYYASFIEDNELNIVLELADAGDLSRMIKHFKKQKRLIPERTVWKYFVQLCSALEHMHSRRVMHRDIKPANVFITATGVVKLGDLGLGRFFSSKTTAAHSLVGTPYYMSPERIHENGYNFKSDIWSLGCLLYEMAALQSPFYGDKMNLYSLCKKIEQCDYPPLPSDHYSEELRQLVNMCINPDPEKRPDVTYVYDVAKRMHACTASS
Experiment [15] concerns Proto-oncogene tyrosine-protein kinase receptor Ret (Homo sapiens), P07949 [V804M]. Put plainly: Inhibition of human partial length RET V804M mutant (E713 to D1014 residues) expressed in Escherichia coli BL21 assessed as residual activity at 1000 nM after 30 mins by Kinomescan method relative to control. The gist of the method: as §1
For experiment [16], the target named is Ribosomal protein S6 kinase alpha-5 (Homo sapiens) (UniProt O75582). The experiment in a line: Inhibition of wild-type human partial length N-terminal RPS6KA5 kinase domain 1 expressed in Escherichia coli BL21 assessed as residual activity at 1000 nM after 30 mins by Kinomescan method relative to control.
In experiment [17] the target is Serine/threonine-protein kinase SIK1 (Homo sapiens) (UniProt P57059). The experiment in a line: Inhibition of wild-type human partial length SIK (M1 to Y304 residues) expressed in Escherichia coli BL21 assessed as residual activity at 1000 nM after 30 mins by Kinomescan method relative to control.
Experiment [18] concerns the target Serine/threonine-protein kinase 35 (Homo sapiens) (UniProt Q8TDR2). Put plainly: Inhibition of wild-type human partial length STK35 (G182 to A534 residues) expressed in Escherichia coli BL21 assessed as residual activity at 1000 nM after 30 mins by Kinomescan method relative to control.
Experiment [19] concerns the target Serine/threonine-protein kinase TAO3 (Homo sapiens) (UniProt Q9H2K8). The experiment in a line: Inhibition of wild-type human partial length TAOK3 (M1 to T316 residues) expressed in HEK293 cells assessed as residual activity at 1000 nM after 30 mins by Kinomescan method relative to control. Format: cell-based.
Experiment [20] has as its target High affinity nerve growth factor receptor (Homo sapiens) (UniProt P04629). Put plainly: Inhibition of wild-type human partial length TRKA (G475 to G790 residues) expressed in HEK293 cells assessed as residual activity at 1000 nM after 30 mins by Kinomescan method relative to control. In kind it is cell-based.
The target in experiment [21] is Serine/threonine-protein kinase ULK2 (Homo sapiens) (UniProt Q8IYT8). The experiment in a line: Inhibition of wild-type human partial length ULK2 (M1 to S301 residues) expressed in HEK293 cells assessed as residual activity at 1000 nM after 30 mins by Kinomescan method relative to control. Format: cell-based.
Chain of Serine/threonine-protein kinase ULK2 (Homo sapiens) (Q8IYT8 whole entry, the tested form may be a part): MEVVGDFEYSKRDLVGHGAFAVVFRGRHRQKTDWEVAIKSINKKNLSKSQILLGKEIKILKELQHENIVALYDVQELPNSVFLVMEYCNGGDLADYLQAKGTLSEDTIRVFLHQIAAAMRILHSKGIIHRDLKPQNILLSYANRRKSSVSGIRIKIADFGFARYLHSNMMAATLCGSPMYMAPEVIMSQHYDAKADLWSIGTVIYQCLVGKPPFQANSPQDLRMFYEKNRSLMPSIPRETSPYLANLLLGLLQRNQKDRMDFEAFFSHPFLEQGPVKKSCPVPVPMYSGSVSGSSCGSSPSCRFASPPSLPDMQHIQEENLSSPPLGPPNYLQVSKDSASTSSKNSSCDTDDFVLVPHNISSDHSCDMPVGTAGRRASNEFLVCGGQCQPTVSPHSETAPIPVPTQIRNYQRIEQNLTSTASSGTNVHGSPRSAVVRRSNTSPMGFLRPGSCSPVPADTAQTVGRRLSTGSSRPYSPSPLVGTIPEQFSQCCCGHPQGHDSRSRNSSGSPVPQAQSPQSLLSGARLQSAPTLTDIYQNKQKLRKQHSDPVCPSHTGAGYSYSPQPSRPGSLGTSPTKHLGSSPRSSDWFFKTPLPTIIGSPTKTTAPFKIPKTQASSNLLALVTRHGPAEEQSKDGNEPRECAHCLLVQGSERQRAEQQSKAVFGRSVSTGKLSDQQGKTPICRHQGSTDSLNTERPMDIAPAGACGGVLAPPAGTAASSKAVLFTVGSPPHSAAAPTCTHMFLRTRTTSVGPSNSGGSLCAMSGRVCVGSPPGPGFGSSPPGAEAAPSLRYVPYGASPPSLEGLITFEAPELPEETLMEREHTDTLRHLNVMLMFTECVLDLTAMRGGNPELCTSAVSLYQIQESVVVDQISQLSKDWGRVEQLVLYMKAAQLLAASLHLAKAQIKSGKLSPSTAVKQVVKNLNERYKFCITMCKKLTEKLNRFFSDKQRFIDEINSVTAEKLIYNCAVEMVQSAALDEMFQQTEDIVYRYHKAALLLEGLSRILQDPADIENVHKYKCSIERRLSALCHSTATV
Experiment [22] concerns the target Tyrosine-protein kinase ZAP-70 (Homo sapiens) (UniProt P43403). Put plainly: Inhibition of wild-type human partial length ZAP70 (D20 to G299 residues) expressed in HEK293 cells assessed as residual activity at 1000 nM after 30 mins by Kinomescan method relative to control. Format: cell-based.

Activity data for one compound are collected here from ChEMBL document CHEMBL4043093, “2-Oxo-3, 4-dihydropyrimido[4, 5-d]pyrimidinyl derivatives as new irreversible pan fibroblast growth factor receptor (FGFR) inhibitors” (Eur J Med Chem, 2017).

Structures are written as SMILES.

Chain of LIM domain kinase 1 (Homo sapiens) (P53667 whole entry, looked up, the tested form may be a part): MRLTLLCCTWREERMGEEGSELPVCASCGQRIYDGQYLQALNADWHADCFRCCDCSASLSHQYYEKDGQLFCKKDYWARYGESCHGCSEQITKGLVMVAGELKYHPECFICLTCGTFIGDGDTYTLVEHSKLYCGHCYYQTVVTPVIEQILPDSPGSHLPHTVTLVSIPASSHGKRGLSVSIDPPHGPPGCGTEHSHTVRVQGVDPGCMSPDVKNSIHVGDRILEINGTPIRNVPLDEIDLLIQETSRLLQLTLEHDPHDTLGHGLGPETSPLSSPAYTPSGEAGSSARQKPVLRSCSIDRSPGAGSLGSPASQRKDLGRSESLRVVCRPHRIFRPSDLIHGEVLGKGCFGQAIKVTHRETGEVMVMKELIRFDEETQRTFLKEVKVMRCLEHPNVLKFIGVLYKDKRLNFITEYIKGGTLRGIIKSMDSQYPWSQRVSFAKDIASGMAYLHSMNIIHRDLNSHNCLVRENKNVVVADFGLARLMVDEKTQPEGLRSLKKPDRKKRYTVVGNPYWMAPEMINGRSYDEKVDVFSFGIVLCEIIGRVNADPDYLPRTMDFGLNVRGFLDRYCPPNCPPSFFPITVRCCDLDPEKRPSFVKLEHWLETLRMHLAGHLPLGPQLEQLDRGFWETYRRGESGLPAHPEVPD
Chain of Serine/threonine-protein kinase 35 (Homo sapiens) (Q8TDR2 whole entry, the tested form may be a part): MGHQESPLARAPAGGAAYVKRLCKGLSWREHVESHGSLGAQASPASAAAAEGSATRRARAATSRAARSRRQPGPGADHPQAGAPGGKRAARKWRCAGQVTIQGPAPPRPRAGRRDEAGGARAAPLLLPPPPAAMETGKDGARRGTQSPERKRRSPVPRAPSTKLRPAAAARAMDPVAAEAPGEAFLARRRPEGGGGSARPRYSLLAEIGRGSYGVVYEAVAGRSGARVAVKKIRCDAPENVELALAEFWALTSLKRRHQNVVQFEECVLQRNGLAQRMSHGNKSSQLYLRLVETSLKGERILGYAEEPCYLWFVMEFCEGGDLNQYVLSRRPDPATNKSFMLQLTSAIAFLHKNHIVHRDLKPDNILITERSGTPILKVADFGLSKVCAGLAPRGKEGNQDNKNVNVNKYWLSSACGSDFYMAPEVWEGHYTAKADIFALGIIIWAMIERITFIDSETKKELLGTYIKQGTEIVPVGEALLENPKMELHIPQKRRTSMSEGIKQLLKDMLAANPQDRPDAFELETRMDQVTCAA

Regarding `COc1cc(OC)c(Cl)c(N2Cc3cnc(Nc4ccc(F)cc4)nc3N(C3CCN(C(=O)/C=C/CN(C)C)CC3)C2=O)c1Cl`, the Activity amounted to 92% in experiment [1]; 68% in experiment [2]; 92% in experiment [3]; 100% in [4]; 82% in experiment [5]; 100% in [6]. For the same compound, the Activity in experiment [7] came out at 7%; in experiment [8] it was 77%; in experiment [9], 91%; in experiment [10], 49%; in experiment [11] it was 19%; in [12], 100%. The Activity in experiment [13] amounted to 46%; in [14], 100%; in [15], 52%; in [16] it was 99%; in experiment [17], 19%; in experiment [18], 100%. In addition, the Activity in experiment [19] was 36%; in experiment [20], 38%; in experiment [21], 100%; in experiment [22], 85%.
